Residue numbers refer to the chain shown, from its start. Calls of active or inactive are those of the source. The calls are words filed in the database; no cut-off is given here.
Tests used:
[1] = biological target: T1, Protein phosphatase methylesterase 1 (Mus musculus, UniProt Q8BVQ5); assay: Inhibition of PME1 binding to FP-rhodamine in mouse brain soluble proteome after 45 mins by gel-based competitive activity-based protein profiling assay
T1 sequence (Q8BVQ5 whole entry): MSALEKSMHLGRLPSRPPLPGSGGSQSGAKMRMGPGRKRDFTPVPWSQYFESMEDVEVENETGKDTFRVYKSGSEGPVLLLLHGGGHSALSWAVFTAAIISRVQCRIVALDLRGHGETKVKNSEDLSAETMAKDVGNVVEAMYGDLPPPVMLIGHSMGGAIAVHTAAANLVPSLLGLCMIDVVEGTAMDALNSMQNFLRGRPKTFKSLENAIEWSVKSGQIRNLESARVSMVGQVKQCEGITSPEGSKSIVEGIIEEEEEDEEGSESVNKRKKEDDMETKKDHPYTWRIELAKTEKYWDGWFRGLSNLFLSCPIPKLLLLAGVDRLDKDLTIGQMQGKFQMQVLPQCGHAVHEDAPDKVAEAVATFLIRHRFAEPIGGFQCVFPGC

[2] = biological target: T2, Protein phosphatase methylesterase 1 (Mus musculus) (UniProt Q8BVQ5); assay: Inhibition of PME1 binding to FP-rhodamine in mouse brain soluble proteome at 20 uM after 30 mins by […] activity-based protein profiling assay relative to control; assay type: tissue-based
T2 sequence (whole entry): T1 sequence (Q8BVQ5 whole entry)

[3] = biological target: Acylamino-acid-releasing enzyme (Mus musculus) (UniProt Q8R146); assay: Inhibition of acyl peptide hydrolase binding to FP-rhodamine in mouse brain soluble proteome at 50 uM after 30 mins by […] activity-based protein profiling assay relative to control; assay type: tissue-based
Chain of Acylamino-acid-releasing enzyme (Mus musculus) (Q8R146 whole entry): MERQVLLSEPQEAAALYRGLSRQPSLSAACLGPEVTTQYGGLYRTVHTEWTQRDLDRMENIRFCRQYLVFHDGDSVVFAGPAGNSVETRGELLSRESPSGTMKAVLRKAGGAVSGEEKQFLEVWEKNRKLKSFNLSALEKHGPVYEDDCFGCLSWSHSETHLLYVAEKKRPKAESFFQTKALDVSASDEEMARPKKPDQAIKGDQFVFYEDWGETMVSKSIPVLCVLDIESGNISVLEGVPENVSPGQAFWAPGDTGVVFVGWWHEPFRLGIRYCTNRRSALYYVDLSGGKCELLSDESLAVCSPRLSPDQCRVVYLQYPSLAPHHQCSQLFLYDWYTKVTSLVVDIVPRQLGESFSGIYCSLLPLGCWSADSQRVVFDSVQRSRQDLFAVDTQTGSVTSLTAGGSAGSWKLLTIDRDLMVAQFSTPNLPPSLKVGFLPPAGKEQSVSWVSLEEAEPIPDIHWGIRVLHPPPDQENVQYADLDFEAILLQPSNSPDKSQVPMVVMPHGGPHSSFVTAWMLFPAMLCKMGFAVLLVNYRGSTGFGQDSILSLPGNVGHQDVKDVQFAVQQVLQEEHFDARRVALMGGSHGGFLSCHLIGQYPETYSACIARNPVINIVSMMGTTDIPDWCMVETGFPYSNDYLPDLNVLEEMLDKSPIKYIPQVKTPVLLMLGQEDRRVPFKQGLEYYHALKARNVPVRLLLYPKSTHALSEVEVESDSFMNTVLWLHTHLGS

[4] = biological target: T3, Protein phosphatase methylesterase 1 (Homo sapiens) (UniProt Q9Y570); assay: Inhibition of PME1 overexpressed in HEK293T cells assessed as increase in methylated PP2A level at 20 uM after 1 hr by Western blot analysis; assay type: cell-based; details: HEK-293T
T3 sequence (whole entry): T1 sequence (Q8BVQ5 whole entry) with T42S, G114S, S123P, V150I, A167S, A168S, V268I, N269S
Outline: (§1)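 HEK 293T cells, either stably overexpressing PME-1 or untransfected, treated in medium for 1 h at 37 °C. Total cell extract (2 mg/mL) run on reducing SDS-PAGE (10%) and blotted with demethylated-specific (4b7), methylated-specific (2A10) and total PP2A antibodies, imaged by infrared fluorescence. Mean ± SEM, n = 3, compared against DMSO-treated cells.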

[5] = biological target: T3, Protein phosphatase methylesterase 1 (Homo sapiens); assay: Inhibition of PME1 overexpressed in HEK293T cells assessed as reduction in demethylated PP2A level at 20 uM after 1 hr by Western blot analysis relative to control; assay type: cell-based; details: HEK-293T
Outline: as §1

[6] = biological target: T3, Protein phosphatase methylesterase 1 (Homo sapiens); assay: Inhibition of PME1-based PP2A […] in human HEK293T cells at 50 uM after 3 hrs by Western blot analysis; assay type: cell-based; details: HEK-293T
[7] = biological target: Acylamino-acid-releasing enzyme (Homo sapiens) (UniProt P13798); assay: Inhibition of acyl peptide hydrolase binding to FP-rhodamine in human HEK293T cells at 0.5 to 50 uM after 30 mins by […] activity-based protein profiling assay; details: HEK-293T
Chain of Acylamino-acid-releasing enzyme (Homo sapiens) (P13798 whole entry): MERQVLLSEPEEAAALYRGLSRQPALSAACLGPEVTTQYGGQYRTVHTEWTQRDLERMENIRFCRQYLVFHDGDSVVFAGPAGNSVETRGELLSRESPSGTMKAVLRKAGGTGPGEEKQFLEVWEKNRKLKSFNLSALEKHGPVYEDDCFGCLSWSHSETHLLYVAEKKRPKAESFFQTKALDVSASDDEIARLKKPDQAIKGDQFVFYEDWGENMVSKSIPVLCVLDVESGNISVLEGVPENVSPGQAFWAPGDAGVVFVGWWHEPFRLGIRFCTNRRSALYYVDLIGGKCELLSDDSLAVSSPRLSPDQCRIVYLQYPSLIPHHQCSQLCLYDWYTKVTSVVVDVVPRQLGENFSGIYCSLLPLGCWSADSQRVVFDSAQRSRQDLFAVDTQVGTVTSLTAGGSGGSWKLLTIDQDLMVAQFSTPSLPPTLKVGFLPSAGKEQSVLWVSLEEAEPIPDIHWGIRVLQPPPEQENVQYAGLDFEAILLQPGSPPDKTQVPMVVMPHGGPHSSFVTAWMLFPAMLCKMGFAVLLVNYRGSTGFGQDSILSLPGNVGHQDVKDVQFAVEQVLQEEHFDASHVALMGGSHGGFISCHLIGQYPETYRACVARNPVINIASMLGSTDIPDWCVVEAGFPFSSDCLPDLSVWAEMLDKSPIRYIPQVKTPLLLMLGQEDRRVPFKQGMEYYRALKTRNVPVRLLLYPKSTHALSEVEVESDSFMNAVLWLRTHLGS

[8] = biological target: Protein phosphatase methylesterase 1 (Homo sapiens, UniProt Q9Y570); assay: Inhibition of PME1 binding to FP-rhodamine in human MDA-MB-231 cells after 45 mins by gel-based competitive activity-based protein profiling assay
Chain of Protein phosphatase methylesterase 1 (Homo sapiens, UniProt Q9Y570) (Q9Y570 whole entry): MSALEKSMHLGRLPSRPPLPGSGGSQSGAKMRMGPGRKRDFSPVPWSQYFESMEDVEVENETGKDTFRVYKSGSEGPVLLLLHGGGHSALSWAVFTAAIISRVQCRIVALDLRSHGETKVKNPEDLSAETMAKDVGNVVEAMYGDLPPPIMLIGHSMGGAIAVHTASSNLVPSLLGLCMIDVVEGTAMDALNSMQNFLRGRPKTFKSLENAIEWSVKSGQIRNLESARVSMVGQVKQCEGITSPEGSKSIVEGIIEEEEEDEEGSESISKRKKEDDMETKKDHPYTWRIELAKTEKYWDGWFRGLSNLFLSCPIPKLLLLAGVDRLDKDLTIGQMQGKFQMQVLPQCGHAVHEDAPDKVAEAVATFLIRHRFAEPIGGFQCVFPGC

[9] = biological target: T3, Protein phosphatase methylesterase 1 (Homo sapiens); assay: Inhibition of PME1 expressed in untransfected HEK293T cells assessed as reduction in demethylated PP2A level at 500 nM after 1 hr by Western blot analysis; assay type: cell-based; details: HEK-293T
Outline: as §1

[10] = biological target: Prolyl endopeptidase (Mus musculus) (UniProt Q9QUR6); assay: Inhibition of prolyl endopeptidase binding to FP-rhodamine in mouse brain soluble proteome at 50 uM after 30 mins by […] activity-based protein profiling assay relative to control; assay type: tissue-based
Chain of Prolyl endopeptidase (Mus musculus) (Q9QUR6 whole entry, looked up): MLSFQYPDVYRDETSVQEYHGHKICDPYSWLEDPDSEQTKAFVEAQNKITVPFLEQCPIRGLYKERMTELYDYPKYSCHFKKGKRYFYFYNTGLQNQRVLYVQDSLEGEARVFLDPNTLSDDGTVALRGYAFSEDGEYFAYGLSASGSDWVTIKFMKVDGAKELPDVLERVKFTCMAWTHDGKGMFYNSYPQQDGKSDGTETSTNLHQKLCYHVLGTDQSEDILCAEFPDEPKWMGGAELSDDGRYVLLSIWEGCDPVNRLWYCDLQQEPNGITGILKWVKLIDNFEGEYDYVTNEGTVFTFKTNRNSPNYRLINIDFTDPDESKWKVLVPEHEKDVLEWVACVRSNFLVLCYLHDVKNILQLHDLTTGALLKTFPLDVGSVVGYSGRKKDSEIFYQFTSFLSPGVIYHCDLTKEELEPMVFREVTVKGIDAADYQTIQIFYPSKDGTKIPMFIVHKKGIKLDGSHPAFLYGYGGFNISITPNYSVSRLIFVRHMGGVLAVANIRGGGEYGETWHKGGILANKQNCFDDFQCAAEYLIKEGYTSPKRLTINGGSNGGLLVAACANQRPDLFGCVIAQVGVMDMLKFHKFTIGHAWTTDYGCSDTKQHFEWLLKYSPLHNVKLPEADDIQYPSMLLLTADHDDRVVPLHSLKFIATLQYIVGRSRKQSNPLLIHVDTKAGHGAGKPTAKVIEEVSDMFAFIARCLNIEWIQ

N#C/C(=C\c1cccn1S(=O)(=O)c1ccccc1)S(=O)(=O)c1ccccc1
IC50 [1]: > 20 µM

CS(=O)(=O)/C(C#N)=C/c1ccc[nH]1
inhibition [2]: 0%

CS(=O)(=O)/C(C#N)=C/c1ccc([N+](=O)[O-])cc1
inhibition [2]: 0%

N#CC(C#N)=Cc1cccn1S(=O)(=O)c1ccccc1
inhibition [2]: 50%

CS(=O)(=O)/C(C#N)=C/c1cccn1S(=O)(=O)c1ccc(Cl)cc1
inhibition [3]: > 50%

CC(C)(C)S(=O)(=O)/C(C#N)=C/c1cccn1S(=O)(=O)c1cccc(C#N)c1
IC50 [1]: 3.4 µM

N#C/C(=C\c1cccn1S(=O)(=O)c1cccc(C#N)c1)S(=O)(=O)c1ccc(F)cc1
inhibition [4]: Active
inhibition [5]: 80%
IC50 [1]: 0.64 µM

CS(=O)(=O)/C(C#N)=C/c1cccn1S(=O)(=O)c1ccccc1
inhibition [3]: > 50%
inhibition [2]: 90%
inhibition [6]: Active
inhibition [7]: Active
IC50 [8]: 10.8 µM

CS(=O)(=O)/C(C#N)=C/c1ccccc1
inhibition [2]: 0%

CS(=O)(=O)C(C#N)Cc1cccn1S(=O)(=O)c1ccccc1 (stereo unspecified)
inhibition [2]: 0%

CS(=O)(=O)/C(C#N)=C/c1cccn1S(=O)(=O)c1ccc([N+](=O)[O-])cc1
IC50 [1]: 3 µM

CS(=O)(=O)/C(=C/c1cccn1S(=O)(=O)c1ccccc1)CN
inhibition [2]: 0%

COC(=O)N1C(=O)[C@](c2ccccc2)(C2CCCC2)N1C(=O)OC
inhibition [9]: Active

CS(=O)(=O)/C(C#N)=C/c1cccn1S(=O)(=O)c1ccc(C#N)cc1
inhibition [10]: > 50%
IC50 [1]: 4 µM

CS(=O)(=O)/C(C#N)=C/c1cccn1S(=O)(=O)c1cccc(C#N)c1
IC50 [1]: 2.5 µM

CC(C)(C)S(=O)(=O)/C(C#N)=C/c1cccn1S(=O)(=O)c1ccccc1
IC50 [1]: 6.8 µM

CS(=O)(=O)C(=Cc1cccn1S(=O)(=O)c1ccccc1)S(C)(=O)=O
inhibition [10]: > 50%
inhibition [2]: 0%

CS(=O)(=O)/C(C#N)=C/c1cccn1S(=O)(=O)c1c(F)c(F)c(F)c(F)c1F
IC50 [1]: > 20 µM

— ChEMBL document CHEMBL2203175, “Discovery and optimization of sulfonyl acrylonitriles as selective, covalent inhibitors of protein phosphatase methylesterase-1” (J Med Chem, 2011)
